Assay results from different studies.
Lines come from different studies, so protocols differ.
Target: Cytochrome P450 2D6 (CYP2D6, Homo sapiens, UniProt P10635)
Observed: enzyme activity
Action: inhibitor

Structure (SMILES) | assay | test system | conditions | IC50 [µM]
CCc1cc(/C(C)=N/OCc2ccc(C3CCCCC3)c(C(F)(F)F)c2)ccc1CN1CC(C(=O)O)C1 |  | human, liver microsomes | 20 min | > 1.1
CCOC(=O)C1CCN(C(=O)c2ccc(N(CC)Cc3cnc4nc(N)nc(N)c4n3)cc2)CC1 | luciferase |  |  | 51.3
COc1ccn2c(Nc3ccccc3F)c(-c3ccncn3)nc2c1 |  |  |  | 2.3
Cc1cc2c(F)c(Oc3ncnn4cc(OC[C@@H](C)O)c(C)c34)ccc2[nH]1 | fluorescence |  | 15 min | 34.7
Nc1nc(N)c2nc(C(=O)NCc3cccc(C(F)(F)F)c3)cnc2n1 | luciferase |  |  | 0.251
Cc1cc([C@H]2C[C@H]3[C@@H](CF)SC(N)=N[C@@]3(c3ccc(F)cc3F)CO2)on1 |  | human, liver microsomes | pH 7.4 | > 30
COc1ccc2c(Cc3ccccc3F)c3n(c(=O)c2c1OC)CCc1cc2c(cc1-3)OCO2 |  |  |  | > 10
Nc1nc(N)c2nc(CNc3ccc(C(=O)NCCc4ccccc4)cc3)cnc2n1 | luciferase |  |  | 10.5
N#C[C@H](C[C@@H]1CCCNC1=O)NC(=O)[C@H](CC1CC1)NC(=O)c1cc2cccc(Cl)c2[nH]1 |  | human, liver microsomes |  | 50.7
O=c1c(O)c(-c2ccc(O)c(O)c2)oc2cc(O)cc(O)c12 | fluorescence |  | pH 7.4 | 0.65
COc1ccc2cc3[n+](cc2c1OC)CCc1cc2c(cc1-3)OCO2 |  |  |  | 0.6
C=CC(=O)Nc1cc(Nc2nccc(Nc3cc(Cl)c(F)cc3C(C)(C)O)n2)c(OC)cc1N1CC[C@@H](N(C)C)C1 |  | human, liver microsomes |  | 6.3
